1 compound from ChEMBL document CHEMBL4393735, “Molecular modelling, synthesis, and biological evaluations of a 3,5-disubstituted isoxazole fatty acid analogue as a PPARα-selective agonist” (Bioorg Med Chem, 2019) can be followed below.

Each structure is given as a SMILES string. Calls of active or inactive are those of the source. No cut-off for these calls is given here.

Assay [1] concerns the target T1, Peroxisome proliferator-activated receptor alpha (Homo sapiens) (UniProt Q07869).
T1 sequence (whole entry): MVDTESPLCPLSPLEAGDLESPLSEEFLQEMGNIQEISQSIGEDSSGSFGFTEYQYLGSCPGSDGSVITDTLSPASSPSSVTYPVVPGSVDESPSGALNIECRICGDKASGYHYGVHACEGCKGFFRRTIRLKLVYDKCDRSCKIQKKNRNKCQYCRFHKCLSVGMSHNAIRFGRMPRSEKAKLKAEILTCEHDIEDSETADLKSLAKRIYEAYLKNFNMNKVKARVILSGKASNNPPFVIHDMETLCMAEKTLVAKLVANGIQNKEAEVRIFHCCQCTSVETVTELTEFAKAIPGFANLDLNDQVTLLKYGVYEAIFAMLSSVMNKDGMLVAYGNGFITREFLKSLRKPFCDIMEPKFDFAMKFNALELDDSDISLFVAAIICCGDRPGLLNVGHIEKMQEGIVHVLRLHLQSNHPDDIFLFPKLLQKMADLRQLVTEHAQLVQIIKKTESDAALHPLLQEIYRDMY
Put plainly: Agonist activity at full length human FLAG-tagged GAL4-DBD fused PPARalpha LBD (168 to 468 residues) expressed in COS1 cells at 25 to 50 uM measured after 18 hrs by dual luciferase reporter gene assay. It counts as cell-based. The method, boiled down:
(§1)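 COS-1 cells were transfected using Lipofectamine 2000 with GAL4-DBD–human NR-LBD plasmid, a 5×UAS-SV40 firefly luciferase reporter and pRL-CMV. After 6 h, cells were treated with 0, 25 or 50 μM in 0.1% DMSO (final) for 18 h. Firefly signal was normalized to Renilla, then to DMSO control and GAL4-only. Three biological replicates in quadruplicate, mean ± SEM, two-way ANOVA with Bonferroni.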
A general note: A reporter such as luciferase makes a cellular process visible.

In assay [2] the target is T2, Peroxisome proliferator-activated receptor delta (Homo sapiens) (UniProt Q03181).
T2 sequence (whole entry): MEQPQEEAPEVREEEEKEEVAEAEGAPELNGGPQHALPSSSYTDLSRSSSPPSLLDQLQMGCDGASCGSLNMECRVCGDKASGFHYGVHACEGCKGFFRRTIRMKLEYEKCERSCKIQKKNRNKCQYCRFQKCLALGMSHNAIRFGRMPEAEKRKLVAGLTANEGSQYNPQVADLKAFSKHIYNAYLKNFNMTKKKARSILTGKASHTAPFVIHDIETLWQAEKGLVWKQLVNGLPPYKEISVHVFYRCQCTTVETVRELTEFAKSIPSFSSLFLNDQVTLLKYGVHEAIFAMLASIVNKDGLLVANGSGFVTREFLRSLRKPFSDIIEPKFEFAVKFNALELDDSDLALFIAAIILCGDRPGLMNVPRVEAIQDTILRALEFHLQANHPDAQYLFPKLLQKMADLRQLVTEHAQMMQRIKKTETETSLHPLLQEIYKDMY
Put plainly: Agonist activity at full length human GAL4-DBD fused PPARdelta LBD expressed in COS1 cells at 25 to 50 uM measured after 18 hrs by dual luciferase reporter gene assay. It counts as cell-based. The method, boiled down:
as §1

For assay [3], the target named is T3, Oxysterols receptor LXR-alpha (Homo sapiens) (UniProt Q13133).
T3 sequence (whole entry): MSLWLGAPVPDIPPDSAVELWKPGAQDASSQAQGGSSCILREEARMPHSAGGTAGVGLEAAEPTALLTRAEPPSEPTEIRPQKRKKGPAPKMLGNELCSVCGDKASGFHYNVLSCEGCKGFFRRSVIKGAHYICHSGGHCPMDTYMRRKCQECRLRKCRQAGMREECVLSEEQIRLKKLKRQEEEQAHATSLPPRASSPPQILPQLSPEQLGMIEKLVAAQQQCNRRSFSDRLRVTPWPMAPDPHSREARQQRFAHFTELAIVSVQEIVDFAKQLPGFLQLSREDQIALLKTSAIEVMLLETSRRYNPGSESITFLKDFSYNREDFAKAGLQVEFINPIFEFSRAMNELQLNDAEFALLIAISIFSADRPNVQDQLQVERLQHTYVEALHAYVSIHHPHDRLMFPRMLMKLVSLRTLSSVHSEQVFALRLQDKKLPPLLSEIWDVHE
Put plainly: Agonist activity at full length human GAL4-DBD fused LXRalpha LBD (164 to 447 residues) expressed in COS1 cells at 25 to 50 uM measured after 18 hrs by dual luciferase reporter gene assay. It counts as cell-based. The method, boiled down: as §1

The subject of a further assay is SGBS. Put plainly: Upregulation of ANGPTL4 gene expression in human preadipocyte derived from Simpson-Golabi-Behmel syndrome (SGBS) patient at 25 uM measured for 12 days by qRT-PCR analysis. The class given is functional, cell-based. The method, boiled down: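 SGBS cells were differentiated with serum-free induction medium containing 25 μM test agent, 2 μM rosiglitazone or 0.1% DMSO from day 0. IBMX and dexamethasone were removed on day 4 and medium was renewed on day 8. RNA was taken on days 0, 4, 8 and 12 for qPCR, normalized to TBP and to day 0. At least three biological replicates in duplicate, two-way ANOVA with Bonferroni.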

In assay [4] the target is T1, Peroxisome proliferator-activated receptor alpha (Homo sapiens). Nature of the assay: Agonist activity at full length human FLAG-tagged GAL4-DBD fused PPARalpha LBD (168 to 468 residues) expressed in COS1 cells transfected with hRXRalpha and pGL3-CPT1AInt PPRE mutant assessed as CPT1A mRNA level at 50 uM measured after 18 hrs by dual luciferase reporter gene assay. It counts as cell-based. The method in brief: (§2)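 COS-1 cells were transfected with full-length human PPARα (or PPARγ) plus RXRα expression plasmids, with a wild-type or PPRE-mutated CPT1A-intronic (or PLIN1) luciferase reporter and pRL-CMV. Cells were treated with 50 μM in 0.1% DMSO (final) for 18 h. Dual-luciferase read-out normalized to DMSO control. Three biological replicates in quadruplicate, mean ± SEM.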

The target in assay [5] is T4, Peroxisome proliferator-activated receptor gamma (Homo sapiens) (UniProt P37231).
T4 sequence (whole entry): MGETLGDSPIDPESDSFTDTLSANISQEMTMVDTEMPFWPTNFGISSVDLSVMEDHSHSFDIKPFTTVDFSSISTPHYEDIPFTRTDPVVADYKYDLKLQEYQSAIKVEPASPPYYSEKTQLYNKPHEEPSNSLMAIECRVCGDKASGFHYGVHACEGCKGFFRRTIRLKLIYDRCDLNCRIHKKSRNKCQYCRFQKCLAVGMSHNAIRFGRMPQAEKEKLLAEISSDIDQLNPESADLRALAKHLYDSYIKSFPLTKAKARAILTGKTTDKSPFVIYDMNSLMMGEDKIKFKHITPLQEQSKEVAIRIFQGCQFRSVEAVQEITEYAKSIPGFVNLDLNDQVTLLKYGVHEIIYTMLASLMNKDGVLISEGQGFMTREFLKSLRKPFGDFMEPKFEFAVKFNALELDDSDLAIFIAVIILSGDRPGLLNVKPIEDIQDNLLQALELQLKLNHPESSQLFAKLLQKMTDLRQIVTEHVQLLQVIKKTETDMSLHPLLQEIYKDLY
Nature of the assay: Agonist activity at full length human FLAG-tagged GAL4-DBD fused PPARgamma LBD (205 to 505 residues) expressed in COS1 cells transfected with hRXRalpha and hPLIN1-driven reporter assessed as PLIN1 mRNA level at 50 uM measured after 18 hrs by dual luciferase reporter gene assay. The class given is cell-based. The method in brief:
as §2

Regarding `CCCCCCCc1cc(CCCCCC(=O)O)no1`, the result (in assay [1]; in the assay on SGBS) was Active. Also, the result in assay [2], in assay [3], in assay [4] and in assay [5] was inactive.
